Compound activity: PubChem, Broad Institute
Hits are enriched below; roughly 2% of the tested compounds scored in any of these assays.
HIF activator: HIF pathway transcriptional activators, primary screen, cell-based, U2OS HRE-luciferase, luminescence; U2OS HRE-luciferase reporter; normalized: DMSO 0%, desferrioxamine 100%; activation, % at 7.5 µM (by protocol); 300,000 tested, 0.32% active;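 active = mean activation of at least 10% of the iron chelator positive control signal, with at least half of replicates also reaching 10%; inconclusive = mean and replicate majority disagree about reaching 10%; inactive = mean and most replicates under 10%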
AI-2 QS modul: Vibrio harveyi AI-2 quorum sensing modulators, primary screen, JMH597 strain, luminescence/OD600 ratio; Vibrio harveyi JMH597 AI-2 luminescence/OD600 ratio, 9 h; active compounds read low; strain lacks LuxN and CqsS sensors; 0 = neutral-control median; activity change, % at 7.5 µM; 300,000 tested, 0.4% active; AID 2094, 2009; in the data active = activity change below about -75%, passing the limit was not always enough; inconclusive = no clear call, values can overlap the other calls;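 also: luminescence divided by OD600 gain over 9 h not by final OD600 alone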
ARNT TACC3 PPI: disruptors of ARNT/TACC3 protein interaction, primary screen, biochemical, AlphaScreen, single concentration; Transforming acidic coiled-coil-containing protein 3 (Homo sapiens), Q9Y6A5; AlphaScreen His-ARNT PAS-B/GST-TACC3 binding, luminescence; TACC3 fragment carries E629A point mutation; inhibition, % at 9.99 µM; 390,000 tested, 0.66% active;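 active = mean inhibition of replicates at least 50% and at least half of replicates each reaching 50%; inconclusive = half or more replicates reach 50% but mean below 50%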;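 also: 0% = complete ARNT plus TACC3 wells and 100% = ARNT alone without TACC3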
T cruzi repl: inhibitors of intracellular T. cruzi growth, primary screen, luminescence, NIH3T3 host cells | T. cruzi beta-gal in NIH3T3, 90 h | inhibition, % (concentration not given with the values) | 300,000 tested, 1.4% active | AID 1885, 2009;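 active = mean inhibition across valid replicates above about 55%, limit read from the data; inconclusive = mean below that limit but half or more replicates reach it; inactive = mean below it, under half of replicates reach it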;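 also: signal also drops with host cell toxicity which is not excluded here; 0% = plate median of DMSO wells and 100% = zero luminescence signal; higher percent means less beta-gal luminescence so fewer parasites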
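System: mouse NIH/3T3 fibroblasts infected with β-gal-expressing T. cruzi Tulahuen C4 / Input: NIH/3T3 cells, 5,000 per well / Buffer or medium: Low-serum DMEM with 2% FBS / Probe or stimulus: 5000 reporter trypomastigotes per well / Schedule: ≥90 h infection period, 3 h prior cell attachment / Measured by: GalScreen luminescence, 60 min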
JMH597 growth: Vibrio harveyi growth inhibition, confirmation, counter-screen for AI-2 quorum sensing project, JMH597 strain, OD600 absorbance | shares compounds with AI-2 QS modul | 9 h; lacks LuxN and CqsS sensors | growth inhibition, % at 7.5 µM | 750 tested, 1% active | AID 2726, 2010;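 active = every replicate shows growth inhibition above 50%; inconclusive = at least half, but not all, replicates pass that cutoff; inactive = fewer than half of replicates pass it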
BB721 lum counter: luminescence inhibition in constitutive-on V. harveyi, confirmation, counter-screen for LuxS inhibitor project, strain BB721, luminescence readout | Vibrio harveyi BB721 luminescence, 9 h | 750 tested, 95% active | inhibition, % at 7.5 µM | shares compounds with AI-2 QS modul;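 active = inhibition above about 80% in every replicate, not just on average, limit read from the data; inconclusive = at least half of replicates past the limit, but not all; inactive = fewer than half of replicates past the limit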
BB721 growth rt: growth inhibition of V. harveyi BB721, confirmation, cytotoxicity control for AI-2 quorum sensing inhibitors, strain BB721, absorbance OD600 | 750 tested, 3% active | shares compounds with AI-2 QS modul | Vibrio harveyi BB721 growth, 9 h | growth inhibition, % at 7.5 µM;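 active = every replicate shows growth inhibition above 50%; inconclusive = at least half but not all replicates above 50% inhibition; inactive = under half of replicates above 50% inhibition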
JMH597 AI-2 mod: Vibrio harveyi AI-2 signaling luminescence modulation – JMH597 strain, confirmation | shares compounds with AI-2 QS modul | Vibrio harveyi JMH597 AI-2 quorum sensing luminescence, 9 h; luxN and CqsS knockout, AI-2 only | inhibition, % at 7.5 µM | 750 tested, 97% active;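 active = every replicate shows more than 75% inhibition of signal versus neutral control wells; inconclusive = half to three quarters of replicates exceed 75% inhibition; inactive = fewer than half of replicates exceed 75% inhibition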
* = called active by the depositor; ? = inconclusive; . = not tested or not shown.

SMILES	HIF activator	AI-2 QS modul	ARNT TACC3 PPI	T cruzi repl	JMH597 growth	BB721 lum counter	BB721 growth rt	JMH597 AI-2 mod
CCCCCC(=O)NC(=S)Nc1cccc(C(C)=O)c1	0	-95*	.	12	-14	95*	19	96*
COc1cc(/C=N/NC(=O)c2cccc(N3CCCC3=O)c2)ccc1O	0	10	1	-14	.	.	.	.
c1ccc(CSc2nnc(-c3cccnc3)o2)cc1	2	-95*	6	-23	-12	99*	-24	99*
CNC[C@@H]1Oc2c(NC(=O)C3CCCCC3)cccc2C(=O)N([C@H](C)CO)C[C@@H]1C	.	.	2	.	.	.	.	.
CC1CCCCN1S(=O)(=O)c1ccc(C(=O)N(CCCN(C)C)c2nc3ccc(Br)cc3s2)cc1 (centres undefined)	-1	-4	17	26	.	.	.	.
C[C@@H]1CN([C@@H](C)CO)C(=O)c2cc(NC(=O)CCCN(C)C)ccc2O[C@H]1CN(C)Cc1ccc(Oc2ccccc2)cc1	.	.	12	.	.	.	.	.
COc1ccc(S(=O)(=O)Nc2ccc3c(c2)OC[C@H](C)NC[C@@H](C)[C@H](OC)CN(C)C3=O)cc1	.	.	-8	.	.	.	.	.
CNC[C@H]1Oc2c(NS(=O)(=O)c3c(C)noc3C)cccc2C(=O)N([C@@H](C)CO)C[C@H]1C	.	.	-2	.	.	.	.	.
O=C(NCc1ccccc1)c1nc2ccccc2s1	1	?	-8	-7	-3	91*	-38	94*
COc1ccc(CC(=O)Nc2ccc(C(N)=O)cc2)cc1	0	?	-5	7	1	85*	-7	89*
O=C(NNc1nc(-c2ccc(Br)cc2)cs1)c1ccco1	0	-85*	-9	10	63*	95*	69*	97*
C(=N\NCc1ccccc1)/c1ccc2ncccc2c1	0	-95*	.	-1	0	98*	-7	99*
COc1ccc2nc3sc(C(=O)N4CCN(C)CC4)cc3cc2c1	1	-86*	3	24	6	89*	-2	93*
Brc1ccc(CSc2nnc(-c3cccnc3)o2)cc1	0	-94*	-6	-5	1	98*	0	99*
C[C@H](CO)N1C[C@H](C)[C@H](CN(C)Cc2ccccc2)Oc2c(NS(=O)(=O)c3cn(C)cn3)cccc2C1=O	.	.	-1	.	.	.	.	.
Nc1ccccc1S(=O)(=O)NCCCCc1ccccc1	0	-89*	-18	-18	-4	95*	5	96*
O=[N+]([O-])c1ccc(C2CN=C(Nc3ccccc3)S2)cc1 (centres undefined)	1	-17	-1	-14	.	.	.	.
CC(C)CC#Cc1cnc2c(c1)C(=O)N([C@@H](C)CO)C[C@@H](C)[C@H](CN(C)Cc1ccc3c(c1)OCO3)O2	.	.	12	.	.	.	.	.
CCCn1c(=S)[nH]c2cc(C(=O)N3CCc4ccccc43)ccc2c1=O	0	?	0	8	-4	85*	-10	89*
Cc1cccc(OCC(=O)Nc2cc(C)ccc2O)c1	1	-85*	-6	1	34	96*	29	97*
CN(C)S(=O)(=O)c1ccc(NC(=O)COC(=O)c2ccccn2)cc1	0	-87*	38	-7	-10	96*	5	97*
Fc1ccc(CSc2nnc(-c3cccnc3)o2)cc1	2	-93*	-33	-5	19	98*	5	99*
CN(C)C(=O)[C@@H]1[C@@H](CO)[C@@H]2Cn3c(ccc(-c4cncnc4)c3=O)[C@@H]2N1Cc1cc(F)ccc1F	.	.	10	.	.	.	.	.
CN(C)S(=O)(=O)c1ccc(NC(=O)CN2C(=O)NC3(CCCC3)C2=O)cc1	0	-79*	-1	-4	9	?	12	82*
O=C(Nc1cccc(Cl)c1)OCCOc1ccccc1	1	-87*	-2	-7	8	92*	-6	92*
SMILES	HIF activator	AI-2 QS modul	ARNT TACC3 PPI	T cruzi repl	JMH597 growth	BB721 lum counter	BB721 growth rt	JMH597 AI-2 mod
O=C(COc1cccc(C(F)(F)F)c1)Nc1ccc2[nH]ncc2c1	-1	-79*	-5	-11	11	87*	2	91*
Cc1ccccc1C(=O)OCc1nnc(-c2ccc(Cl)cc2)o1	1	?	-8	-9	-1	91*	-12	93*
CN(C)c1ccc2c(c1)[C@@H]1C[C@H](CC(=O)NCC3CC3)O[C@@H](CO)[C@@H]1O2	.	.	28	.	.	.	.	.
C[C@@H]1CCCCO[C@@H](CN(C)CC2CCCCC2)[C@H](C)CN([C@@H](C)CO)C(=O)c2cc(NC(=O)Nc3ccccc3)ccc2O1	.	.	-1	.	.	.	.	.
COc1cccc(S(=O)(=O)N[C@@H]2C=C[C@H](CC(=O)NCc3ccc(F)cc3)O[C@@H]2CO)c1	.	.	9	.	.	.	.	.
Cc1ccc(COC(=O)c2ccc3ccccc3n2)cc1	1	-91*	.	-12	9	98*	-12	99*
CSc1nnc(C)c(/C=C/NOCc2ccc(Cl)cc2)n1	0	20	-13	-4	.	.	.	.
Oc1c(N=NC(=S)Nc2ccccc2F)c2ccccc2n1Cc1ccccc1	0	6	1	51	.	.	.	.
COCCNC(=O)C[C@H]1CC[C@@H]2[C@H](COc3ccc(NC(=O)c4cc(C)on4)cc3C(=O)N2C)O1	.	.	-4	.	.	.	.	.
CCc1ccc(OCC(=O)Nc2ccncc2)c(Br)c1	13*	-81*	-4	-38	30	?	-22	100*
COc1cccc(C(=O)O/N=C(\N)c2ccc(C)cc2)c1	5	16	14	1	.	.	.	.
C=CCc1cc(Cl)ccc1OCCn1ccnc1	2	19	-1	22	.	.	.	.
CNC[C@@H]1OCCCC[C@H](C)Oc2ccc(NC(=O)CCC(F)(F)F)cc2C(=O)N([C@H](C)CO)C[C@H]1C	.	.	-9	.	.	.	.	.
Cn1c(-c2ccccn2)[n+](C)c2ccccc21	0	22	-10	-10	.	.	.	.
CCc1ccc(OCC(=O)O/N=C(\N)c2cccnc2)cc1	2	-92*	.	1	11	95*	-3	96*
CCc1cccc(OCC(=O)Nc2ccc(S(=O)(=O)N3CCCC3)cc2)c1	-1	-90*	4	2	43	97*	?	98*
COc1ccc(CC(=O)Nc2ccc(S(=O)(=O)Nc3nccs3)cc2)cc1	0	?	0	-2	-2	84*	3	89*
